Measurements as given in ChEMBL document CHEMBL2040734, “Benzothiazoles: search for anticancer agents” (2012).

Columns and labels:
Type in all cases: functional
MCF7 [1] = experiment: Cytotoxicity against human MCF7 cells assessed as cell growth at 10 '-5 M after 48 hrs by sulforhodamine B assay; details: MCF7, 48 h, read-out: Activity
HCT-15 = experiment: Cytotoxicity against human HCT15 cells assessed as cell growth at 0.01 uM after 48 hrs by sulforhodamine B assay; details: HCT-15, 48 h, read-out: Activity
Method in brief: (§1)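 Five-dose NCI panel run at 0.01, 0.1, 1, 10 and 100 µM. Cells were in RPMI 1640 with 5% FBS and 2 mM L-glutamine, seeded at 5000–40,000 cells/well and pre-incubated 24 h. Drug was diluted from a DMSO stock into medium with 50 µg/ml gentamicin. Exposure was 48 h at 37 °C, 5% CO2. Cells were fixed with cold TCA and stained with 0.4% SRB, read at 515 nm. Percent growth came from time-zero, control and test absorbances.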

UACC-257 = experiment: Cytotoxicity against human UACC257 cells assessed as cell growth at 1 uM after 48 hrs by sulforhodamine B assay; details: UACC-257, 48 h, read-out: Activity
NCI-H522 = experiment: Cytotoxicity against human NCI-H522 cells assessed as cell growth at 100 uM after 48 hrs by sulforhodamine B assay; details: NCI-H522, 48 h, read-out: Activity
786-0 = experiment: Cytotoxicity against human 786-0 cells assessed as cell growth at 0.1 uM after 48 hrs by sulforhodamine B assay; details: 786-0, 48 h, read-out: Activity
Method in brief: (§2)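 NCI-60 five-dose screen. Cells were grown in RPMI 1640 with 5% FBS and 2 mM L-glutamine and preincubated 24 h. Compound (DMSO stock) was tested at 0.01, 0.1, 1, 10 and 100 µM for 48 h at 37 °C. Cells were fixed in situ with cold TCA (final 10%) and stained with 0.4% SRB. A515 was read, and percent growth was calculated against time-zero and control plates.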

MCF7 [2] = experiment: Cytotoxicity against human MCF7 cells assessed as cell growth at 0.1 uM after 48 hrs by sulforhodamine B assay; details: MCF7, 48 h, read-out: Activity
NCI-H322M = experiment: Growth inhibition of human NCI-H322M cells after 48 hrs by sulforhodamine B assay; details: for CC50: read-out: LC50 (the source's name)
Method in brief: (§3)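 Adherent NCI-60 lines were grown in RPMI 1640 with 5% FBS and 2 mM L-glutamine, plated at 5000–40,000 cells/well and preincubated 24 h. They were then exposed to five concentrations (0.01–100 µM, from a DMSO stock) for 48 h at 37 °C, 5% CO2. Cells were fixed with cold TCA (10% final, 60 min, 4 °C) and stained with 0.4% SRB. Dye was solubilized in 10 mM Tris base and A515 read. GI50 was derived from time-zero, control and treated absorbances.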

T47D [3] = experiment: Growth inhibition of human T47D cells after 48 hrs by sulforhodamine B assay; method in brief: as §3
DU-145 = experiment: Cytotoxicity against human DU145 cells assessed as cell growth at 0.01 uM after 48 hrs by sulforhodamine B assay; details: DU-145, 48 h, read-out: Activity; method in brief: as §2
UACC-62 = experiment: Cytotoxicity against human UACC62 cells assessed as cell growth at 100 uM after 48 hrs by sulforhodamine B assay; details: UACC-62, 48 h, read-out: Activity
OVCAR-4 = experiment: Cytotoxicity against human OVCAR4 cells assessed as cell growth at 10 '-5 M after 48 hrs by sulforhodamine B assay; details: OVCAR-4, 48 h, read-out: Activity
BT-549 = experiment: Cytotoxicity against human BT549 cells assessed as cell growth at 10 uM after 48 hrs by sulforhodamine B assay; details: BT-549, 48 h, read-out: Activity; method in brief: as §2
T47D [4] = experiment: Cytotoxicity against human T47D cells assessed as cell growth at 10 uM after 48 hrs by sulforhodamine B assay; details: read-out: Activity
SW-620 [5] = experiment: Cytotoxicity against human SW620 cells assessed as cell growth at 1 uM after 48 hrs by sulforhodamine B assay; details: SW-620, 48 h, read-out: Activity
SW-620 [6] = experiment: Cytotoxicity against human SW620 cells assessed as cell growth at 100 uM after 48 hrs by sulforhodamine B assay; details: SW-620, 48 h, read-out: Activity
NCI/ADR-RES = experiment: Growth inhibition of human NCI/ADR-RES cells after 48 hrs by sulforhodamine B assay; method in brief: as §3
SK-MEL-5 = experiment: Cytotoxicity against human SK-MEL-5 cells assessed as cell growth at 0.1 uM after 48 hrs by sulforhodamine B assay; details: SK-MEL-5, 48 h, read-out: Activity
CAKI-1 = experiment: Cytotoxicity against human Caki1 cells assessed as cell growth at 10 '-5 M after 48 hrs by sulforhodamine B assay; details: CAKI-1, 48 h, read-out: Activity
Method in brief: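 Primary NCI-60 single-dose screen at 10 µM. Cells were grown in RPMI 1640 with 5% FBS and 2 mM L-glutamine and plated 24 h before drug addition. Compound was solubilized in DMSO, then exposed for 48 h at 37 °C under 5% CO2. Cells were TCA-fixed and stained with SRB, and absorbance was read at 515 nm. Growth was expressed relative to time-zero and untreated controls.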

SF-295 = experiment: Growth inhibition of human SF295 cells after 48 hrs by sulforhodamine B assay; details: SF-295, 48 h; for CC50: read-out: LC50 (the source's name); method in brief: as §3
HOP-62 [7] = experiment: Cytotoxicity against human HOP62 cells assessed as cell growth at 0.01 uM after 48 hrs by sulforhodamine B assay; details: HOP-62, 48 h, read-out: Activity; method in brief: as §1
[8] = Cytotoxicity against human Hs 578T cells assessed as cell growth at 1 uM after 48 hrs by sulforhodamine B assay; details: read-out: Activity; method in brief: as §1
SN12C = experiment: Cytotoxicity against human SN12C cells assessed as cell growth at 1 uM after 48 hrs by sulforhodamine B assay; details: read-out: Activity
HOP-62 [9] = experiment: Cytotoxicity against human HOP62 cells assessed as cell growth at 1 uM after 48 hrs by sulforhodamine B assay; details: HOP-62, 48 h, read-out: Activity; method in brief: as §1
KM12 = experiment: Cytotoxicity against human KM12 cells assessed as cell growth at 100 uM after 48 hrs by sulforhodamine B assay; details: KM12, 48 h, read-out: Activity
MDA-MB-435 [10] = experiment: Cytotoxicity against human MDA-MB-435 cells assessed as cell growth at 0.1 uM after 48 hrs by sulforhodamine B assay; details: MDA-MB-435, 48 h, read-out: Activity
MDA-MB-435 [11] = experiment: Cytotoxicity against human MDA-MB-435 cells assessed as cell growth at 10 '-5 M after 48 hrs by sulforhodamine B assay; details: MDA-MB-435, 48 h, read-out: Activity
SK-MEL-28 = experiment: Growth inhibition of human SK-MEL-28 cells after 48 hrs by sulforhodamine B assay; details: SK-MEL-28, 48 h; method in brief: as §3
MCF7 [12] = experiment: Cytotoxicity against human MCF7 cells assessed as cell growth at 10 uM after 48 hrs by sulforhodamine B assay; details: MCF7, 48 h, read-out: Activity
RXF 393 = experiment: Growth inhibition of human RXF393 cells after 48 hrs by sulforhodamine B assay; details: RXF 393, 48 h; method in brief: as §3

Question: Which results are given for Cc1ccc2nc(Nc3c(C)cccc3C)sc2c1?
Answer: growth at 10 µM (MCF7 [1]): 19.8%; growth at 0.01 µM (HCT-15): 95%; growth at 1 µM (UACC-257): 83%; growth at 100 µM (NCI-H522): 34%; growth at 0.1 µM (786-0): 97%; growth at 0.1 µM (MCF7 [2]): 92%; GI50 (NCI-H322M): > 100 µM; TGI (NCI-H322M): > 100 µM; CC50 (NCI-H322M): > 100 µM; GI50 (T47D [3]): 54.8 µM; LC50 (concentration giving 50% net cell kill) (T47D [3]): > 100 µM; TGI (T47D [3]): > 100 µM; growth at 0.01 µM (DU-145): 104%; growth at 100 µM (UACC-62): 37%; growth at 10 µM (OVCAR-4): 63%; growth at 10 µM (BT-549): 46%; growth at 10 µM (T47D [4]): 60%; growth at 1 µM (SW-620 [5]): 49%; growth at 100 µM (SW-620 [6]): 45%; GI50 (NCI/ADR-RES): 0.639 µM; LC50 (lethal concentration, 50% net cell kill) (NCI/ADR-RES): > 100 µM; TGI (NCI/ADR-RES): > 100 µM; growth at 0.1 µM (SK-MEL-5): 92%; growth at 10 µM (CAKI-1): 22.1%; GI50 (SF-295): 0.725 µM; TGI (SF-295): > 100 µM; CC50 (SF-295): > 100 µM; growth at 0.01 µM (HOP-62 [7]): 109%; growth at 1 µM [8]: 64%; growth at 1 µM (SN12C): 65%; growth at 1 µM (HOP-62 [9]): 66%; growth at 100 µM (KM12): 48%; growth at 0.1 µM (MDA-MB-435 [10]): 86%; growth at 10 µM (MDA-MB-435 [11]): -23.7%; LC50 (SK-MEL-28): > 100 µM; TGI (SK-MEL-28): > 100 µM; growth at 10 µM (MCF7 [12]): 19%; GI50 (RXF 393): 1.2 µM; TGI (RXF 393): > 100 µM; CC50 (RXF 393; read-out: LC50 (the source's name)): > 100 µM

Question: Which growth at 10 µM (MCF7 [1]) does the source give for Clc1cccc(Cl)c1Nc1nc2cccc(Cl)c2s1 here?
Answer: -14.7%

Question: And the growth at 0.01 µM (HCT-15)?
Answer: 93%

Question: What about the growth at 1 µM (UACC-257) of the same compound?
Answer: 68%

Question: And the growth at 100 µM (NCI-H522)?
Answer: -49%

Question: And the growth at 0.1 µM (786-0)?
Answer: 94%

Question: And the growth at 0.1 µM (MCF7 [2])?
Answer: 87%

Question: And the GI50 (NCI-H322M)?
Answer: 1.46 µM

Question: What about the TGI (NCI-H322M) of the same compound?
Answer: 3.01 µM

Question: And the CC50 (NCI-H322M)?
Answer: 6.19 µM

Question: And the GI50 (T47D [3])?
Answer: 0.841 µM

Question: And the LC50 (concentration giving 50% net cell kill) (T47D [3])?
Answer: 5.08 µM

Question: And the TGI (T47D [3])?
Answer: 2.18 µM

Question: What about the growth at 0.01 µM (DU-145) of the same compound?
Answer: 106%

Question: And the growth at 100 µM (UACC-62)?
Answer: -94%

Question: What about the growth at 10 µM (OVCAR-4) of the same compound?
Answer: 6.72%

Question: What about the growth at 10 µM (BT-549) of the same compound?
Answer: -86%

Question: What about the growth at 10 µM (T47D [4]) of the same compound?
Answer: -90%

Question: What about the growth at 1 µM (SW-620 [5]) of the same compound?
Answer: 69%

Question: And the growth at 100 µM (SW-620 [6])?
Answer: -82%

Question: And the GI50 (NCI/ADR-RES)?
Answer: 0.531 µM

Question: And the LC50 (lethal concentration, 50% net cell kill) (NCI/ADR-RES)?
Answer: 6.23 µM

Question: What about the TGI (NCI/ADR-RES) of the same compound?
Answer: 2.15 µM

Question: What about the growth at 0.1 µM (SK-MEL-5) of the same compound?
Answer: 90%

Question: What about the growth at 10 µM (CAKI-1) of the same compound?
Answer: -10.6%

Question: What about the GI50 (SF-295) of the same compound?
Answer: 0.459 µM

Question: And the TGI (SF-295)?
Answer: 1.9 µM

Question: And the CC50 (SF-295)?
Answer: 4.96 µM

Question: What about the growth at 0.01 µM (HOP-62 [7]) of the same compound?
Answer: 104%

Question: What about the growth at 1 µM [8] of the same compound?
Answer: 49%

Question: And the growth at 1 µM (SN12C)?
Answer: 46%

Question: And the growth at 1 µM (HOP-62 [9])?
Answer: 67%

Question: And the growth at 100 µM (KM12)?
Answer: -98%

Question: What about the growth at 0.1 µM (MDA-MB-435 [10]) of the same compound?
Answer: 87%

Question: What about the growth at 10 µM (MDA-MB-435 [11]) of the same compound?
Answer: -55.9%

Question: What about the GI50 (SK-MEL-28) of the same compound?
Answer: 1.46 µM

Question: What about the LC50 (SK-MEL-28) of the same compound?
Answer: 6.02 µM

Question: And the TGI (SK-MEL-28)?
Answer: 2.96 µM

Question: What about the growth at 10 µM (MCF7 [12]) of the same compound?
Answer: -86%

Question: And the GI50 (RXF 393)?
Answer: 0.676 µM

Question: And the TGI (RXF 393)?
Answer: 2.41 µM
